For 19 compounds, EC50, IC50 and Inhibition results are on record in ChEMBL document CHEMBL1141180, “Synthesis and antiviral activity of helioxanthin analogues” (J Med Chem, 2005).

Each structure is given as a SMILES string. Some results are limits rather than exact numbers.

A short description of assay [1]: Effective concentration to inhibit 50% of cytomegalovirus (CMV) replication in a cell culture model. It is filed as functional.
Assay [2] deals with Hepatitis C virus. Put plainly: Effective concentration to inhibit 50% of hepatitis C virus replication in a cell culture model. In kind it is functional, organism-based, Hepacivirus hominis. The procedure, abridged:
(§1)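 HCV replicon Huh-Luc/neo cells grown to confluence, then treated with varying drug concentrations in DMEM with 10% dFBS for 3 days. Medium was removed and cells lysed in passive lysis buffer, shaken 15 min at room temperature. Lysate was mixed with luciferase substrate and luminescence read immediately as the measure of replicon activity.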

Assay [3] can be described thus: Effective concentration to inhibit 50% of human immunodeficiency virus replication in a cell culture model. It is filed as functional.
For assay [4], the system named is Human alphaherpesvirus 1. Nature of the assay: Effective concentration to inhibit 50% of herpes simplex virus type 1 replication in a cell culture model. In kind it is functional, organism-based.
The subject of assay [5] is Human alphaherpesvirus 2. Put plainly: Effective concentration to inhibit 50% of herpes simplex virus type 2 replication in a cell culture model. In kind it is functional, organism-based.
The subject of assay [6] is CCRF-CEM. Nature of the assay: Cytotoxicity against CEM cell lines of human. It is filed as functional. Conditions: read-out: ID50 (the source's name).
Assay [7] concerns Hepatitis B virus. Put plainly: Effective concentration to inhibit 50% of hepatitis B virus replication in a cell culture model. In kind it is functional, organism-based.
In assay [8] the test system is MT2. Nature of the assay: Cytotoxicity against MT-2 cell lines of human. In kind it is functional. Conditions: read-out: ID50 (the source's name).
In assay [9] the test system is Human gammaherpesvirus 4. Put plainly: Effective concentration to inhibit 50% of epstein Barr virus replication in a cell culture model. In kind it is functional, organism-based.
Assay [10] has as its system Hepatitis C virus. Put plainly: Percent inhibition against Hepatitis C virus replication in a cell culture model. It is filed as functional, Hepacivirus hominis. The procedure, abridged:
as §1

Assay [11] deals with Human alphaherpesvirus 2. Put plainly: Effective concentration to inhibit 50 % of Herpes simplex virus type 2 replication in a cell culture model. Conditions: Oryctolagus cuniculus.
The test system of assay [12] is Hepatitis B virus. Nature of the assay: Effective concentration to inhibit 50 % of hepatitis B virus replication in a cell culture model (3.4>10). It is filed as functional, organism-based.
For assay [13], the system named is Human alphaherpesvirus 1. Put plainly: Effective concentration to inhibit 50 % of Herpes simplex virus type 1 replication in a cell culture model. It is filed as functional, organism-based.
Assay [14] has as its system Human alphaherpesvirus 2. Nature of the assay: Effective concentration to inhibit 50 % of herpes simplex virus type 2 replication in a cell culture model;ND=Not determined. The conditions noted are these: Oryctolagus cuniculus.
The subject of assay [15] is Human gammaherpesvirus 4. Put plainly: Effective concentration to inhibit 50 % of Epstein Barr virus replication in a cell culture model. In kind it is functional, organism-based, epsteinBarr virus.

On to `NC(=O)c1cc2ccc3c(c2c(-c2ccc4c(c2)OCO4)c1C(=O)O)OCO3`, for which the EC50 was 0.45 µM in assay [1]; 3 µM in [2]; over 5 µM in assay [3]; 0.15 µM in [4]; under 0.1 µM in assay [5]; 0.8 µM in [7]. The compound further returned a half-maximal effective concentration (EC50) in assay [9] of 9 µM. The IC50 in assay [6] is 8.4 µM; in assay [8], 5 µM.

With `NC(=O)c1cc2ccc3c(c2c(-c2ccc4c(c2)OCO4)c1C(N)=O)OCO3`, the EC50 in [2] was over 10 µM; in assay [3] it was over 100 µM; in [4] it was over 50 µM; in [5] it was over 50 µM; in assay [7] it was over 10 µM; in [9], over 20 µM. Further, the IC50 in assay [6] and in assay [8] was over 100 µM each time.

`O=c1[nH][nH]c(=O)c2c(-c3ccc4c(c3)OCO4)c3c4c(cc(Br)c3cc12)OCO4` yielded an Inhibition in [10] of 45%. The EC50 in [2] was 3 µM; in assay [3], 2.5 µM; in [4], 16 µM; in assay [5] it was over 20 µM; in assay [7] it was over 10 µM; in assay [9] it was over 20 µM. Besides, the IC50 in assay [6] is 28 µM; in [8] it was over 100 µM.

`CCOC(=O)c1c(C(=O)OCC)c(-c2ccc3c(c2)OCO3)c2c3c(ccc2c1OC)OCO3`: the EC50 was over 10 µM in [2]; over 24 µM in assay [3]; over 50 µM in assay [4]; over 50 µM in assay [5]; over 20 µM in assay [7]; over 20 µM in assay [9]. Besides, the values for the IC50 in assay [6] and in assay [8] were over 100 µM and 24 µM, respectively.

As to `O=C1OCc2c1cc1c(Br)cc3c(c1c2-c1ccc2c(c1)OCO2)OCO3`, the EC50 was over 10 µM in assay [2]; over 100 µM in assay [3]; over 50 µM in assay [4]; over 50 µM in assay [5]; over 40 µM in assay [7]; over 15 µM in [9]. The figures for the IC50 in assay [6] and in assay [8] were 100 µM and over 100 µM, respectively.

As to `O=C1NCc2c1cc1c(Br)cc3c(c1c2-c1ccc2c(c1)OCO2)OCO3`, the EC50 is 10 µM in assay [2]; over 54 µM in assay [3]; 6.5 µM in assay [4]; over 20 µM in assay [5]; over 10 µM in assay [7]; over 20 µM in assay [9]. Further, the IC50 worked out at 38 µM in assay [6] and 54 µM in assay [8].

Turning to `O=C(O)c1cc2c(Br)cc3c(c2c(-c2ccc4c(c2)OCO4)c1CO)OCO3`, the EC50 in [1] is over 20 µM; in assay [3] it was over 50 µM; in assay [4], over 50 µM; in [5], over 50 µM; in assay [7], over 18 µM; in [9] it was over 20 µM. Moreover, the values for the IC50 in assay [6] and in assay [8] were 46.5 µM and 50 µM, respectively.

Regarding `O=C(O)c1cc2c(Cl)cc3c(c2c(-c2ccc4c(c2)OCO4)c1CO)OCO3`, the 50% effective concentration (EC50) is over 20 µM in assay [1]; over 10 µM in assay [2]; over 60 µM in assay [3]; over 50 µM in assay [4]; over 20 µM in [5]; over 10 µM in [7]. Further, the EC50 in [9] is over 20 µM. Further, the results for the IC50 in assay [6] and in assay [8] were over 100 µM and 60 µM, respectively.

Consider `O=C1OCc2c1cc1c(I)cc3c(c1c2-c1ccc2c(c1)OCO2)OCO3`, for which the EC50 in assay [2] was over 10 µM; in [3] it was over 80 µM; in assay [4], over 25 µM; in assay [5], over 25 µM; in assay [7] it was over 20 µM; in [9], over 10 µM. The results for the IC50 in assay [6] and in assay [8] were 70 µM and 80 µM, respectively.

As to `CCOC(=O)c1c(C(=O)OCC)c(-c2ccc3c(c2)OCO3)c2c3c(ccc2c1O)OCO3`, the EC50 in [2] was over 10 µM; in assay [3], over 15 µM; in assay [4], over 50 µM; in [7], over 10 µM; in assay [11], over 50 µM; in [9] it was over 10 µM. Further, the values for the IC50 in [6] and in assay [8] were 39 µM and 15 µM, respectively.

As for `O=C1OC(=O)c2c1cc1ccc3c(c1c2-c1ccc2c(c1)OCO2)OCO3`, the concentration giving a half-maximal response (EC50) in assay [1] was 17.6 µM; in [2] it was over 10 µM; in [3] it was over 100 µM; in [4], over 50 µM; in [5], over 50 µM; in assay [7], over 10 µM. In [9], this compound returned an EC50 of over 20 µM. Moreover, the IC50 was over 50 µM in assay [6] and over 100 µM in [8].

As for `O=C1c2cc3ccc4c(c3c(-c3ccc5c(c3)OCO5)c2C(=O)N1CCCOCc1ccccc1)OCO4`, in [10], the Inhibition is reported as 62%. Further, the EC50 in assay [2] is 10 µM; in assay [3] it was over 100 µM; in [4] it was over 50 µM; in [5], over 50 µM; in [9], over 5 µM. The IC50 in assay [6] and in assay [8] was over 100 µM each time.

For the compound `O=C(O)c1cc2c(I)cc3c(c2c(-c2ccc4c(c2)OCO4)c1CO)OCO3`, the EC50 was over 20 µM in [1]; 10 µM in assay [2]; over 80 µM in assay [3]; over 50 µM in [4]; over 50 µM in [5]; over 20 µM in assay [9]. The IC50 in assay [6] is over 100 µM; in [8], 80 µM.

Turning to `O=C1c2cc3ccc4c(c3c(-c3ccc5c(c3)OCO5)c2C(=O)N1CCCO)OCO4`, the concentration giving a half-maximal response (EC50) is 8.1 µM in assay [1]; over 10 µM in [2]; over 22 µM in assay [3]; over 30 µM in assay [4]; over 30 µM in assay [5]; over 20 µM in [7]. The compound further displayed an EC50 in assay [9] of over 5 µM. The values for the IC50 in [6] and in [8] were 27 µM and 22 µM, respectively.

In the case of `O=C1OCc2c1cc1c(Cl)cc3c(c1c2-c1ccc2c(c1)OCO2)OCO3`, the concentration for a half-maximal effect (EC50) in assay [1] was 8.8 µM; in assay [2], over 10 µM; in assay [3], over 50 µM; in assay [4], 23 µM; in [5] it was over 25 µM; in assay [7] it was over 60 µM. Also, in assay [9], the EC50 is over 20 µM. Further, the IC50 stood at 27 µM in assay [6] and 50 µM in assay [8].

As for `O=C(O)c1cc2ccc3c(c2c(-c2ccc4c(c2)OCO4)c1CO)OCO3`, the EC50 was 2.5 µM in assay [1]; over 3.4 µM in assay [12]; 10 µM in assay [2]; over 10 µM in assay [3]; 9 µM in [4]; 25 µM in assay [5]. For the same compound, in assay [9], the 50% effective concentration (EC50) was over 20 µM. Also, the IC50 in [6] was found to be 30 µM; in assay [8], 10 µM.

As for `Nc1nc2c(ncn2COCCO)c(=O)[nH]1` [ACYCLOVIR], the concentration giving a half-maximal response (EC50) in [7] worked out at 0.02 µM; in assay [13] it was 8 µM; in [14] it was 51 µM.

Turning to `O=C1OCc2c1cc1ccc3c(c1c2-c1ccc2c(c1)OCO2)OCO3` [HELIOXANTHIN], the EC50 in [1] is 7.3 µM; in [2], over 3 µM; in assay [3] it was over 2.5 µM; in assay [4] it was 2 µM; in [5], 35 µM; in assay [7], over 1 µM. In assay [9], this compound gave a concentration giving a half-maximal response (EC50) of over 20 µM. Also, the IC50 stood at 30 µM in [6] and 2.5 µM in [8].

`Nc1ccn([C@@H]2CS[C@H](CO)O2)c(=O)n1` [LAMIVUDINE] came in with an EC50 in assay [15] of 0.4 µM.
